Results published in publication PMC5191920 (Biochimica et biophysica acta, 2016).
Entries after “also recorded” stand apart in the source; their conditions may differ. Ends that are not written are not given here.

Columns and labels:
[1] = Circular dichroism spectroscopy; assay type: physicochemical; details: 37 °C; for helicity, with TFE: 20% trifluoroethanol
Method in brief: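 Peptides at 0.2 mg/mL (final) in 10 mM phosphate buffer, with or without 20% trifluoroethanol, held at 37 °C. Far-UV spectra recorded from 190 to 240 nm on a spectropolarimeter. Ellipticity in mdeg converted to mean residue ellipticity (deg cm² dmol⁻¹).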

isolated human LDL = experiment: Isothermal titration calorimetry, binding to LDL; details: for binding to LDL by ITC: isolated human LDL injected into peptide, PBS pH 7.4
Method in brief: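 Human LDL and HDL isolated by ultracentrifugation. Lipoprotein titrated into a cell holding peptide or buffer alone: one initial injection, then 35 injections spaced 180 s apart. Heat monitored throughout and thermograms integrated to isotherms.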

isolated human HDL = experiment: Isothermal titration calorimetry, binding to HDL; details: isolated human HDL injected into peptide, PBS pH 7.4
Method in brief: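 Human HDL isolated by ultracentrifugation. Lipoprotein titrated into cell holding peptide or buffer alone: one small initial injection, then 35 injections, 180 s apart, with heat monitored continuously. Thermograms integrated to binding isotherms.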

[2] = DMP cross-linking, SDS-PAGE; assay type: physicochemical; details: PBS, DMP:peptide 30:1, 2 h room temperature
Method in brief: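 Homo-bifunctional amine-reactive crosslinker dimethylpimelimidate reacted with peptide at 30:1 molar ratio (crosslinker:peptide) in PBS for 2 h at room temperature. Quenched with 1 M Tris. Products resolved by SDS-PAGE under reducing conditions and stained with Coomassie blue to visualise oligomeric species.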

human ABCA1 = human ABCA1 (Homo sapiens, UniProt O95477); experiment: Cholesterol efflux, ABCA1 transfected BHK cells; assay type: cell-based; details: ABCA1 expressing BHK cells, 18 h
Method in brief: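 BHK cells stably expressing human ABCA1 labelled 18 h with [3H]cholesterol in DMEM plus 10% fetal calf serum. Cells were washed, then switched to serum-free DMEM with 0.1 mg/ml fatty acid-free BSA. Peptide over a concentration range, or PBS, added for 18 h. Media filtered, cells lysed in 0.1% SDS/0.1 N NaOH, both counted by liquid scintillation. Efflux = media counts/(media + cell counts) × 100.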

DMPC vesicle clearance = assay type: physicochemical; details: peptide 100 ng/ml, DMPC 1 mg/ml, PBS, 24 °C, 60 min, absorbance 432 nm
Method in brief: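 Multilamellar DMPC vesicles (1 mg/ml) made by resuspending dried lipid in PBS and vortexing for 5 min. Peptide added to 100 ng/ml final. Absorbance at 432 nm read every 5 s for 60 min at 24 °C with fast shaking to prevent settling. Turbidity compared with a PBS-only control.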

[3] = test system: apoB containing lipoproteins in human plasma; assay type: binding; details: FPLC separation, VLDL plus LDL
Method in brief: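 FITC-labelled peptide incubated with human plasma for 1 h at 37 °C. Separated on two Superose 6 columns in series in Tris buffer (10 mM Tris, 150 mM NaCl, 0.5 mM EDTA, 0.01% azide) at 0.5 mL/min, collecting 0.5 mL fractions. Enzymatic phospholipid assay located VLDL, LDL and HDL. Fluorescence read at ex 485 / em 535 nm. Each peak expressed as percent of total fluorescence.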

[4] = test system: lipoproteins in human plasma; experiment: Exchangeability of LDL-bound peptide among lipoproteins; details: FITC labeled B38 on isolated LDL, then human plasma 1 h at 37 °C, FPLC
Method in brief: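 FITC-labelled peptide co-incubated with isolated human LDL for 1 h at 37 °C. LDL repurified by FPLC to remove unbound peptide, and LDL fractions pooled and concentrated. Peptide-loaded LDL then incubated with PBS or human plasma for 1 h at 37 °C. Transfer of fluorescent peptide to other lipoprotein classes measured.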

human red blood cells = experiment: Red blood cell lysis assay; assay type: cell-based; details: human RBCs, 0 – 100 µM, 2 h room temperature, 1% Triton X-100 = 100% lysis
Method in brief: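 Human erythrocytes washed 5 times in PBS with 5% glucose, pH 7.4. Incubated with peptide at 0–100 µM for 2 h at room temperature, then pelleted at 1000×g for 5 min. Supernatant absorbance read at 450 nm. 1% Triton X-100 served as the 100% lysis reference.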

BHK cells = experiment: Visual cytotoxicity during cholesterol efflux experiments; assay type: cell-based; details: during the cholesterol efflux experiments
cells = details: ref [48]; cited from earlier work
[5] = 0.2 mg/mL peptide, 10 mM phosphate buffer

Chain of human ABCA1 (O95477 whole entry): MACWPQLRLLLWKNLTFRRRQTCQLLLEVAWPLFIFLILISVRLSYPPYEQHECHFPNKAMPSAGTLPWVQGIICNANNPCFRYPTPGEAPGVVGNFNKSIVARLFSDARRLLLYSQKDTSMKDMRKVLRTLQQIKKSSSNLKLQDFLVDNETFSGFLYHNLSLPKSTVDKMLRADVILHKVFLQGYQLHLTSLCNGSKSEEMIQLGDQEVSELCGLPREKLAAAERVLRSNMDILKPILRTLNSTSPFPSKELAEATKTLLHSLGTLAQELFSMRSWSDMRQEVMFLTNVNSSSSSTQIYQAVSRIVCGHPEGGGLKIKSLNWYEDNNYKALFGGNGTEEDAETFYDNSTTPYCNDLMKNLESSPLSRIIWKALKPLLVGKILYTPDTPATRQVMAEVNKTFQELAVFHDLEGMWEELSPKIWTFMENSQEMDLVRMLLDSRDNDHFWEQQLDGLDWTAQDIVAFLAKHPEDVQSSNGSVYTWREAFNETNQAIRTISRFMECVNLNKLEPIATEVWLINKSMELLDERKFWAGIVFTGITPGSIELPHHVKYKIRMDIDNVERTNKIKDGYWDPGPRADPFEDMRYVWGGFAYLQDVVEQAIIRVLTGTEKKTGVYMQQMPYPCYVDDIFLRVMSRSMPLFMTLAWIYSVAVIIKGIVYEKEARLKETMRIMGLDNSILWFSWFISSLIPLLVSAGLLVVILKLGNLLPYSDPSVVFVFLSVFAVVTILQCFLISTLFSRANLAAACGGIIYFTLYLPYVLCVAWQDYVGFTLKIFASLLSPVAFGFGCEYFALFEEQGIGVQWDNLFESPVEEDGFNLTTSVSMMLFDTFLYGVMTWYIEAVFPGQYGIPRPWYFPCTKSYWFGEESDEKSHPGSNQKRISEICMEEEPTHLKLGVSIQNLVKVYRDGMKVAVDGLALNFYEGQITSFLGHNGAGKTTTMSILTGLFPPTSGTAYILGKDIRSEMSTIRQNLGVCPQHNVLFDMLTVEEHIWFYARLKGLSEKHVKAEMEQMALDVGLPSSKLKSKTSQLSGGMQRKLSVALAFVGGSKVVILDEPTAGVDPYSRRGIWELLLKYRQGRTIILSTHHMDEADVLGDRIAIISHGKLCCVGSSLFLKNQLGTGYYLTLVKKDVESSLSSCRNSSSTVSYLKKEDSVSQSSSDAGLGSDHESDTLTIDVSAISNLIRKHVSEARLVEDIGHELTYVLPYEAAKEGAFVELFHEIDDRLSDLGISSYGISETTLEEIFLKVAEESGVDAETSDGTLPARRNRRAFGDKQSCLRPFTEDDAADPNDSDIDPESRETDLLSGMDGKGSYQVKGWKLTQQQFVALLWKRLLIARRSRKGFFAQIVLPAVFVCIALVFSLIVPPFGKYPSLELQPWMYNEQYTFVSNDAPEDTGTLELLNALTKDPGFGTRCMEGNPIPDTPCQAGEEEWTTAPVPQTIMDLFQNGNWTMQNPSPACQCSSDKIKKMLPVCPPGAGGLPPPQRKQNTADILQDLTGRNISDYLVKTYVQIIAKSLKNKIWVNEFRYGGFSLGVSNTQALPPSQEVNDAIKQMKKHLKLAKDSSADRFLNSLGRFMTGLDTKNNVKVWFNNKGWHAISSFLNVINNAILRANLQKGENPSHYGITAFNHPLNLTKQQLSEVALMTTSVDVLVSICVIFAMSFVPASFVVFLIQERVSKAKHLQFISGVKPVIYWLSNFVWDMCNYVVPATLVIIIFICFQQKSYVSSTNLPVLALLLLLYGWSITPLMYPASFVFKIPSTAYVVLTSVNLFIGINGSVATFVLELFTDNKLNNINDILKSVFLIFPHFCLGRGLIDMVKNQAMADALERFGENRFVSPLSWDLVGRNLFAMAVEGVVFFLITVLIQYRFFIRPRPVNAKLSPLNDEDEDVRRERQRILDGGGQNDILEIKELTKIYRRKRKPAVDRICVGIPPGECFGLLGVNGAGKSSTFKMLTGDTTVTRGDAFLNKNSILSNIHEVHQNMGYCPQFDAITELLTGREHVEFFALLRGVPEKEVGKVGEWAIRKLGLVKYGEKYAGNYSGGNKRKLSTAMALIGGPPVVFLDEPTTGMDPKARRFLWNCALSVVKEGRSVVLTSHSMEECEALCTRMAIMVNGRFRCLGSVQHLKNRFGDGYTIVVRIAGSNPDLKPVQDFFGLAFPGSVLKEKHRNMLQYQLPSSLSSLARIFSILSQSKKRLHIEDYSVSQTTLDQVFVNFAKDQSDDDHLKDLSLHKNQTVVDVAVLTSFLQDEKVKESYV

EKLKAKLKEGGLNIKRGIISALLVPPETEEAGGEKLKAKLKE [B04]
helicity, with TFE [1, 5]: 43%
secondary structure by CD, aqueous solution ([1]; 10 mM phosphate buffer, no TFE): random coil structure

EKLKAKLKEGGEKLKAKLKE [FLANK]
helicity, with TFE [1, 5]: 38%
secondary structure by CD, aqueous solution ([1]; 10 mM phosphate buffer, no TFE): random coil structure
binding to LDL by ITC (isolated human LDL): did not appear to bind strongly to either lipoprotein
binding to HDL by ITC (isolated human HDL): did not appear to bind strongly to either lipoprotein
oligomeric forms in aqueous solution [2]: only found as monomer and dimer in aqueous solution
cholesterol efflux, ABCA1 cells (human ABCA1): ineffective in promoting cholesterol efflux
solubilization / clearance of DMPC vesicles (DMPC vesicle clearance): did not solubilize DMPC vesicles

EKLKAKLKEGGQELQRYLSLVGQVYSTLVTYISDWWTLGGEKLKAKLKE [B38]
helicity, with TFE [1, 5]: 59%
helicity, aqueous solution ([1]; 0.2 mg/mL peptide, 10 mM phosphate buffer, no TFE): 40.1%
secondary structure by CD, aqueous solution ([1]; 10 mM phosphate buffer, no TFE): α-helical secondary structure; also recorded: formed an α-helix in aqueous buffer
helicity, with POPC vesicles ([1]; POPC vesicles added (also printed POPS)): 42.4%
secondary structure by CD, with POPC vesicles ([1]; POPC vesicles added): slight increase in helicity
total binding energy for LDL relative to HDL (isolated human LDL; ITC, isolated human LDL vs. HDL): 2.7 times
lipoprotein binding of synthesized HCD peptides (isolated human LDL; ITC, lipoprotein class not specified): showed significant lipoprotein binding capacity
shape of ITC thermal energy curve (isolated human LDL; binding to lipoprotein particles): U-shaped curve
binding to LDL by ITC (isolated human LDL): high affinity binding to both isolated HDL and LDL; also recorded: only peptide with significant binding affinity for LDL
binding energy in buffer control (isolated human LDL; peptide in buffer control (no LDL)): lack of significant binding energy
binding to HDL by ITC (isolated human HDL): high affinity binding to both isolated HDL and LDL; also recorded: found to bind to high density lipoprotein (HDL) but with lower affinity than LDL
oligomeric forms in aqueous solution [2]: presence of B38 oligomers in aqueous solution
percent of peptide bound to apoB containing lipoproteins [3]: 17%
exchangeability between lipoproteins [4]: could exchange between lipoproteins; also recorded: exchangeable between lipoproteins
cholesterol efflux, ABCA1 cells (human ABCA1): capable of ABCA1-dependent cholesterol efflux from cells; also recorded: promotes ABCA1 specific cholesterol efflux
solubilization / clearance of DMPC vesicles (DMPC vesicle clearance): rapidly cleared the solution; also recorded: does not clear DMPC vesicles as rapidly
concentration above which a small amount of red cell lysis occurs (human red blood cells): above 30 uM
visual evidence of cytotoxicity (BHK cells): no visual evidence of cytotoxicity was observed

apoB: large amphipathic protein, structural scaffold of several classes of lipoproteins
cholesterol efflux from cells (cells): does not promote cholesterol efflux from cells

DWLKAFYDKVAEKLKEAFPDWAKAAYDKAAEKAKEAA [5A, reference compound]
solubilization / clearance of DMPC vesicles (DMPC vesicle clearance): rapidly cleared the solution

EKLKAKLKEGGKATLELSPWQMSALVQVHASQPSSFHDFPDLGGEKLKAKLKE [B61]
helicity, with TFE [1, 5]: 60%
secondary structure by CD, aqueous solution ([1]; 10 mM phosphate buffer, no TFE): random coil structure

EKLKAKLKEGGGLSDEAVTSLLPQLIEVSSPGGEKLKAKLKE [B07]
helicity, with TFE [1, 5]: 40%
secondary structure by CD, aqueous solution ([1]; 10 mM phosphate buffer, no TFE): random coil structure
